# Screens (PubChem)
# NF-kB neuron act = activators of NF-kB expression in neurons, primary screen, cell-based, HTS | fold change at 12.5 µM | human neuronal cells, NF-kB reporter expression; hits give high values | AID 1239, 2008 | hit rate 1.6% among 190,000; in the data active means fold change above about 3.3
# STAT3 activator = IL-6 driven STAT3 reporter potentiators, primary screen, U3A cells, luciferase, luminescence, MLSCN library | IL-6 STAT3-luciferase reporter; 100% = signal with IL-6 EC80 alone | activation (% of control), % at 5.6 µM | hit rate 0.91% among 190,000 | AID 871, 2007;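 active means activation above the screen-wide mean of compound activation plus 3 SD, cut at about 130% in these data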;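 further: 0% = background luminescence of wells with medium and substrate only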
#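 Material: STAT3-luciferase reporter U3A cells. Controls: IL-6-treated wells, 100% activation. Read-out: % activation versus median of IL-6-stimulated wells. Probe or stimulus: IL-6 stimulus at 33 ng/mL final. Timing: compound 1 h, then IL-6 6 h at 37 °C. Signal: reporter luminescence signal.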
# APP 5'UTR act = activators of APP 5'UTR luciferase reporter, primary screen, SH-SY5Y cells; SH-SY5Y APP 5'UTR luciferase reporter, luminescence; zero percent = DMSO vehicle wells; activation, % at 2 µM; hit rate 1% among 190,000;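 active means activation above a set limit, based on mean plus 3 SD of controls, cut at about 140% in these data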
# STAT1 activator = STAT1 signaling activators, primary screen, cell-based, HTS, luciferase reporter; activation (% of control), % at 5.5 µM; NIH 3T3 STAT1-luciferase reporter, IFN-gamma, luminescence; 100% = IFN-gamma alone, no compound; hit rate 2.6% among 200,000;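 active means activation above the screen-wide mean activation plus 3 SD, cut at about 130% in these data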;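 further: raw ratio to IFN-gamma control signal so 100% means no change and 0% no light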
# STAT3 blocker = IL-6 driven STAT3 reporter inhibitors, primary screen, U3A cells, luciferase, luminescence, MLSCN library | IL-6 STAT3-luciferase reporter; host cell line lacks STAT1 | inhibition, % at 5.5 µM | hit rate 0.89% among 190,000;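 active means inhibition above the mean inhibition across all screened compounds plus 3 SD, cut at about 44% in these data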;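 further: 0% = DMSO only wells and 100% = 100 µM nifuroxazide control wells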
# STAT1 blocker = STAT1 signaling inhibitors, primary screen, cell-based, HTS, luciferase reporter. NIH 3T3 STAT1-luciferase reporter, IFN-gamma, luminescence. inhibition, % at 5.5 µM. hit rate 0.35% among 200,000;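 active means inhibition above a set limit, the mean inhibition across all tested compounds plus 3 SD, cut at about 34% in these data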;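 further: 0% = IFN-gamma with DMSO and 100% = IFN-gamma with 300 µM nifuroxazide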
# STAT1 activ conf = STAT1 signaling activators, confirmation, cell-based, HTS, luciferase reporter. shares compounds with STAT1 activator. NIH 3T3 STAT1-luciferase reporter, IFN-gamma potentiation, luminescence; 100% = IFN-gamma EC80 alone, no compound. activation (% of control), % at 5.7 µM. hit rate 97% among 1,200. AID 1262, 2008;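 active means activation above a set limit carried over from the earlier primary STAT1 screen, cut at about 140% in these data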;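 further: simple ratio to median IFN-gamma plus DMSO wells so 0% means no light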
# NFkB act STAT1ct = NF-kB reporter activators, TNF-alpha stimulated, counter-screen for STAT1 activator project, cell-based, HEK293T, luciferase luminescence. AID 1306, 2008. 100% = TNF-alpha with vehicle only. hit rate 43% among 1,200. activation (% of control), % at 5.7 µM. shares compounds with STAT1 activator;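 active means activation above the mean of solvent-only control wells plus 3 SD, set per campaign, cut at about 130% in these data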;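 further: TNF-alpha given at a submaximal dose yielding about 80% of full reporter signal; values are well signal over median control so 100% means no change and 0% no light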
# STAT3 act STAT1c = STAT3 reporter activation by STAT1 hits, confirmation, counter-screen for STAT1 activator project, U3A cells, luciferase, luminescence; shares compounds with STAT1 activator; IL-6; cells lack STAT1; 100 = IL-6 alone, no compound effect; activation (% of control), % at 5.7 µM; hit rate 46% among 1,200;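 active means activation above the solvent-only control well mean plus 3 SD, set per plate batch, cut at about 110% in these data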;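 further: 0% = no luminescence and 100% = median IL-6 plus DMSO wells; higher means more STAT3 reporter activation so hits are non-selective activators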
# * = called active by the depositor; . = no result shown. Most compounds without a hit are left out; they make up all but 4.9% or so of the library.
SMILES,NF-kB neuron act,STAT3 activator,APP 5'UTR act,STAT1 activator,STAT3 blocker,STAT1 blocker,STAT1 activ conf,NFkB act STAT1ct,STAT3 act STAT1c
c1ccc(-c2cc3nccc(-c4ccccn4)n3n2)cc1,3.2,108,100,160*,-3,-67,188*,135*,117*
C=CCSc1nncn1/N=C/c1ccc(OC)cc1,3.4*,125,111,184*,-25,-92,201*,146*,133*
Cc1nn(C)cc1CN(C)C(=O)CCc1nnc(CCC2CCCCC2)o1,1.4,105,5,116,-2,-20,.,.,.
COC(=O)c1nnn(-c2nc(N(C)C)nc(N(C)C)n2)c1C,1.1,81,-12,98,25,1,.,.,.
CC(=O)Nc1ccc(-c2csc(Nc3ncccn3)n2)cc1,1.4,99,141*,155*,7,-61,168*,129,111*
CCC(C(=O)O)P(=O)(c1ccc(Cl)cc1)c1ccc(Cl)cc1 (stereo not drawn),1.4,103,16,104,6,-4,.,.,.
Nc1nonc1-c1noc(COc2ccccc2Cl)n1,8.8*,86,187*,166*,19,-72,219*,139*,116*
O=C(O)CCCNC(=O)c1ccc(NC(=O)Cc2ccc(Cl)cc2)cc1,1.1,87,-10,98,20,0,.,.,.
COCCN(CCOC)C(=O)c1cc2sc3ccccc3c2s1,1.3,91,6,103,14,-4,.,.,.
CCc1ccc(NC(=O)c2noc3c2CCCCC3)cc1,4.5*,102,202*,164*,5,-67,219*,144*,112*
O=C(Oc1ccc2ccccc2c1Cl)N1CCCCCC1,5.1*,102,133,174*,3,-81,211*,118,141*
Cc1nc(NC(=O)c2ccc3c(c2)OCO3)ccc1Br,4*,94,106,156*,14,-62,169*,127,97
Oc1sc(C=Nc2ccccc2)c2ccccc12,8.1*,128,153*,166*,-31,-74,209*,141*,108
Cc1noc(C)c1S(=O)(=O)Nc1ccc(C(=O)N2CCC(C)CC2)cc1,.,102,-8,104,3,-4,.,.,.
Cc1cc(C(F)(F)F)nc(SCCN2CCOCC2)c1C#N,1.2,97,2,83,7,17,.,.,.
O=C(Cc1ccccc1[N+](=O)[O-])NCCC1=CCCCC1,1.1,108,14,100,-1,-1,.,.,.
CCOC(=O)c1c(C)[nH]c(N=Nc2ccc(C)cc2)c1C,4.1*,98,141*,154*,7,-58,230*,146*,102
CC(C)COc1ccc(-c2cc(C(=O)NN)[nH]n2)cc1,1.7,71,33,153*,36,-59,128,112,107
O=[N+]([O-])c1ccccc1OCCCn1cnc2ccccc21,4.1*,104,130,169*,0,-79,188*,132,106
O=C(NCCc1ccccc1)c1ccccc1NC(=O)C1CC=CCC1C(=O)O (stereo not drawn),1.8,96,36,152*,8,-60,133*,125,108
COc1ccc(NC(=O)C(=S)NC2CCCCC2)cc1,0.91,110,121,158*,-11,-67,194*,138*,115*
